Measured values from the M2OR odorant receptor database.
Changes are numbered by the printed parent chain.

Assays:
Details in all cases: stereoisomer not certain
OR1G1 (Homo sapiens) = target: T1, OR1G1 (Homo sapiens) (UniProt P47890)
T1 sequence (whole entry): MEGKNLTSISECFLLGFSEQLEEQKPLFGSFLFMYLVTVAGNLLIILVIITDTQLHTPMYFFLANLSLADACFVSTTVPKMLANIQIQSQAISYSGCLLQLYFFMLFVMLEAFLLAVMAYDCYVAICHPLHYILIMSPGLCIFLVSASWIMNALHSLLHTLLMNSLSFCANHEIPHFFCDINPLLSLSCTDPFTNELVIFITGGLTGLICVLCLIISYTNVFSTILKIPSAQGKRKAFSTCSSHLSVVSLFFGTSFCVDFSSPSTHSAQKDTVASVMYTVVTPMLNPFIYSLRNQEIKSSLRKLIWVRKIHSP
Method in brief: (§1)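 Each receptor–molecule pair is labelled responsive or non-responsive (inactive) according to whether the original authors judged the measured signal statistically different from baseline. The data were taken from the main text and supplementary material of published papers and checked for typos and inconsistencies. Assay methods differed by source, with transient luciferase assays in mammalian cell lines being common.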

OR1D5 (Homo sapiens) = target: T2, OR1D5 (Homo sapiens) (UniProt P58170)
T2 sequence (whole entry): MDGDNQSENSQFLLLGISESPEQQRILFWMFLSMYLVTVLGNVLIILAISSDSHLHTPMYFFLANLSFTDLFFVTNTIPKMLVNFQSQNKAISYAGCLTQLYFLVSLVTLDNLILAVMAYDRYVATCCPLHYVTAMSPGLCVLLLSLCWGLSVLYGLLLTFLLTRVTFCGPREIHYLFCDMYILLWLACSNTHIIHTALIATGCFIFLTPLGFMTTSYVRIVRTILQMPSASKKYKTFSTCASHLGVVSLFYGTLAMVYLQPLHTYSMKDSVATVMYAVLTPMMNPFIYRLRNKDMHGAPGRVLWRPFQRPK
Method in brief: as §1

OR1E1 (Homo sapiens) = target: T3, OR1E1 (Homo sapiens) (UniProt P30953)
T3 sequence (whole entry): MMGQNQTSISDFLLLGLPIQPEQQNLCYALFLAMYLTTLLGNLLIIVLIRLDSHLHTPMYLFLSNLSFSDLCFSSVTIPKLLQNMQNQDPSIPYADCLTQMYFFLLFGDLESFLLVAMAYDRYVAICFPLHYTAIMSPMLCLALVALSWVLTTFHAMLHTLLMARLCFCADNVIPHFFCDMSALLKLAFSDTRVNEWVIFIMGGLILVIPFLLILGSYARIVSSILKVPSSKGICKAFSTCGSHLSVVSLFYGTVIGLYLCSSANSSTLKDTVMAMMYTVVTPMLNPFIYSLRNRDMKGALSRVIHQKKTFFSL
Method in brief: as §1

OR1E2 (Homo sapiens) = target: T4, OR1E2 (Homo sapiens) (UniProt P47887)
T4 sequence (whole entry): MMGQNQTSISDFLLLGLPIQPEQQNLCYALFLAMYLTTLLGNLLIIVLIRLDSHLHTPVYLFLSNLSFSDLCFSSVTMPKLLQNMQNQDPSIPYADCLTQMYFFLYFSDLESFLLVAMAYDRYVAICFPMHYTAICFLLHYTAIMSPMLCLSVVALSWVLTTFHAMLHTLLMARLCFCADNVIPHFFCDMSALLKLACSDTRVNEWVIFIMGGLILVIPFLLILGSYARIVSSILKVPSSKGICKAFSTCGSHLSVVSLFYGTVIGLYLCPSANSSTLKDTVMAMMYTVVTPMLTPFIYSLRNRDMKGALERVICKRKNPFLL
Method in brief: as §1

OR1E2 = tested on: T5, OR1E2
T5 sequence (whole entry): T4 sequence (whole entry) with C27R
Method in brief: as §1

OR1F1 (Homo sapiens) = target: T6, OR1F1 (Homo sapiens) (UniProt O43749)
T6 sequence (whole entry): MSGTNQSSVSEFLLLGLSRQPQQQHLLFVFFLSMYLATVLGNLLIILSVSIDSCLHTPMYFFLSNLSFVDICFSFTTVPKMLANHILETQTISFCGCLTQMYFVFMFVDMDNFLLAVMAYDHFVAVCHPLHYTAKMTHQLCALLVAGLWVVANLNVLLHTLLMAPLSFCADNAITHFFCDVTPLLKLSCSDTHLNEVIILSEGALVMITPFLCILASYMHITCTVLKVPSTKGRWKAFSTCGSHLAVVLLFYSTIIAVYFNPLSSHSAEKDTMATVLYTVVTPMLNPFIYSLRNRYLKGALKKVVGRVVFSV
Method in brief: as §1

OR1F12P (Homo sapiens) = target: T7, OR1F12P (Homo sapiens) (UniProt Q8NHA8)
T7 sequence (whole entry): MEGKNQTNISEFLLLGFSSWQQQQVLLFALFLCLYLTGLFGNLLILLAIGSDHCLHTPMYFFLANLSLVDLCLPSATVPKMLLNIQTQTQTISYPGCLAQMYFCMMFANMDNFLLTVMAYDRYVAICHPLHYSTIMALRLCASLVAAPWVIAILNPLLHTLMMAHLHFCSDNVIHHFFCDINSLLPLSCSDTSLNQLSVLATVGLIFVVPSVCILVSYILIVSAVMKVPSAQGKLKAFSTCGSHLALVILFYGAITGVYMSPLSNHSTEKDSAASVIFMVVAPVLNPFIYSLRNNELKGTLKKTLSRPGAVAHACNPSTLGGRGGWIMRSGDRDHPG
Method in brief: as §1

OR1F1 = tested on: T8, OR1F1
T8 sequence (whole entry): T6 sequence (whole entry) with F75S
Method in brief: as §1

OR1I1 (Homo sapiens) = target: T9, OR1I1 (Homo sapiens) (UniProt O60431)
T9 sequence (whole entry): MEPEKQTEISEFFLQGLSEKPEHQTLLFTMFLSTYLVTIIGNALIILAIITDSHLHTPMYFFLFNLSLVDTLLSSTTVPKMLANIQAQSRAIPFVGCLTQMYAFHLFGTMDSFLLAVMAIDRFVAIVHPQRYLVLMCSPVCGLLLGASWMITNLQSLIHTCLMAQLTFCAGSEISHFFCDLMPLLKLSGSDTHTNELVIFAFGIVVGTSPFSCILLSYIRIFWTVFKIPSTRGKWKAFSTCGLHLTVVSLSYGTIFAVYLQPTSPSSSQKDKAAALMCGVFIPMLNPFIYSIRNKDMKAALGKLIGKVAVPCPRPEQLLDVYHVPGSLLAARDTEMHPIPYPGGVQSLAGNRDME
Method in brief: as §1

OR1J1 (Homo sapiens) = target: T10, OR1J1 (Homo sapiens) (UniProt Q8NGS3)
T10 sequence (whole entry): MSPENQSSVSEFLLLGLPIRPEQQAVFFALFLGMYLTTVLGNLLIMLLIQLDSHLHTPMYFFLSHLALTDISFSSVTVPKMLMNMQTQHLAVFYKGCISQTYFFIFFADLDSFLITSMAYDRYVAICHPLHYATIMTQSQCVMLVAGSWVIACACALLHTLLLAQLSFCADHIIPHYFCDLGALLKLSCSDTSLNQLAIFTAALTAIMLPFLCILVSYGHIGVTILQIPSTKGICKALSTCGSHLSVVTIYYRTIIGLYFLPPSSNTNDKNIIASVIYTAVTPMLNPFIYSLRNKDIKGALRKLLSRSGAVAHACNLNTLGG
Method in brief: as §1

OR1J2 (Homo sapiens) = target: T11, OR1J2 (Homo sapiens) (UniProt Q8NGS2)
T11 sequence (whole entry): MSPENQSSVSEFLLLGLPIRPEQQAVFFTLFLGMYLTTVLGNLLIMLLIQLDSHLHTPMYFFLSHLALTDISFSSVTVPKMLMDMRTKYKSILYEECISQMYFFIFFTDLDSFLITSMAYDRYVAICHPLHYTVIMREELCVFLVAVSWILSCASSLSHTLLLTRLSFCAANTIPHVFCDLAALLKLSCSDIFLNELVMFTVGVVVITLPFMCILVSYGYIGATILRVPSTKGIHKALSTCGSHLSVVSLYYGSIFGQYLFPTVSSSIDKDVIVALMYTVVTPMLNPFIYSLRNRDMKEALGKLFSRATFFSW
Method in brief: as §1

OR1J4 (Homo sapiens) = target: T12, OR1J4 (Homo sapiens) (UniProt Q8NGS1)
T12 sequence (whole entry): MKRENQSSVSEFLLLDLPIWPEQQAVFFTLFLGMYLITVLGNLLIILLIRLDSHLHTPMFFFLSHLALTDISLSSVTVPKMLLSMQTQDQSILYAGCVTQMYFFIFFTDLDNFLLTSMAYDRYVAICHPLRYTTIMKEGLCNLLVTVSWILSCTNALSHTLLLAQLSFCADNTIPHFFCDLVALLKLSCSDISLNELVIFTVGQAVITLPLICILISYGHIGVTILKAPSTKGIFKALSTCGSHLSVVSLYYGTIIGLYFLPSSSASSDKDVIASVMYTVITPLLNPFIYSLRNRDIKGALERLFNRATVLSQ
Method in brief: as §1

OR1K1 (Homo sapiens) = target: T13, OR1K1 (Homo sapiens) (UniProt Q8NGR3)
T13 sequence (whole entry): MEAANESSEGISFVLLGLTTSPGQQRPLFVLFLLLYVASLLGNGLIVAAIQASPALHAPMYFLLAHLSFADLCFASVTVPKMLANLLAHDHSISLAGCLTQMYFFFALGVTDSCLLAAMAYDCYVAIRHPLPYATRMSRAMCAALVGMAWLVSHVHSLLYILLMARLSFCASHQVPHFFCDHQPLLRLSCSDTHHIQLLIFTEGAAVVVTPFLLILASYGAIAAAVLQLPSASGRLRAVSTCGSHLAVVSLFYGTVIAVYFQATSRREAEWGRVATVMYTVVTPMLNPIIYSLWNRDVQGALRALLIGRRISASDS
Method in brief: as §1

OR1L1 = tested on: T14, OR1L1
T14 sequence (whole entry): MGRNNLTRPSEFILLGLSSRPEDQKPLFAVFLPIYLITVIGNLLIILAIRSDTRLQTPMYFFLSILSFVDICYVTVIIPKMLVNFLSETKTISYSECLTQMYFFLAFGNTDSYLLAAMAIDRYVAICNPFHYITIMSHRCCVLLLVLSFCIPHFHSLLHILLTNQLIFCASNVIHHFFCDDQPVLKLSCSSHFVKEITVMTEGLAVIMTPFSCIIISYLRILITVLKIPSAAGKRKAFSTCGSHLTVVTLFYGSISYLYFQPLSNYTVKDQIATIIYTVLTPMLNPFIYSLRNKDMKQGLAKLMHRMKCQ
Method in brief: as §1

OR1D4 (Homo sapiens) = target: T15, OR1D4 (Homo sapiens) (UniProt P47884)
T15 sequence (whole entry): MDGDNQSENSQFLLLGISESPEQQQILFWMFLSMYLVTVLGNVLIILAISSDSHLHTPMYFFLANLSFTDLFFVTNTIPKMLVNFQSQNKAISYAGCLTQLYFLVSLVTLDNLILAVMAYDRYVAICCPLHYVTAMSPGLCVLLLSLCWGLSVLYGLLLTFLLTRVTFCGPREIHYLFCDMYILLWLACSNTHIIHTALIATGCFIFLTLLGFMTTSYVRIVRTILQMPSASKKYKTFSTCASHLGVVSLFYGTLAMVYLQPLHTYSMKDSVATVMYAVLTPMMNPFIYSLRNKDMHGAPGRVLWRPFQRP
Method in brief: as §1

OR1L1 (Homo sapiens) = target: T16, OR1L1 (Homo sapiens) (UniProt Q8NH94)
T16 sequence (whole entry): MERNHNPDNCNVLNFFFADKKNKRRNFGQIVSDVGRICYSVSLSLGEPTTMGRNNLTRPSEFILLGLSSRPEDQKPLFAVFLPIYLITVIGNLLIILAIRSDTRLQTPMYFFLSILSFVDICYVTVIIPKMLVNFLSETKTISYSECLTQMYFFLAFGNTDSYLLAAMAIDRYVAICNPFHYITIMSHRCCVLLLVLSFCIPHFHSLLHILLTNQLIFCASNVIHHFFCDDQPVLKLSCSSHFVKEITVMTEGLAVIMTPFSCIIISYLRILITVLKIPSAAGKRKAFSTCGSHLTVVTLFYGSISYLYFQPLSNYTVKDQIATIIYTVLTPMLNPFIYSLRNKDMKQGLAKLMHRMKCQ
Method in brief: as §1

OR1E3 (Homo sapiens) = OR1E3 (Homo sapiens) (UniProt Q8WZA6)
Method in brief: as §1

OR1D2 [1] = tested on: OR1D2
Method in brief: as §1
Target sequence in this assay (as listed by the source): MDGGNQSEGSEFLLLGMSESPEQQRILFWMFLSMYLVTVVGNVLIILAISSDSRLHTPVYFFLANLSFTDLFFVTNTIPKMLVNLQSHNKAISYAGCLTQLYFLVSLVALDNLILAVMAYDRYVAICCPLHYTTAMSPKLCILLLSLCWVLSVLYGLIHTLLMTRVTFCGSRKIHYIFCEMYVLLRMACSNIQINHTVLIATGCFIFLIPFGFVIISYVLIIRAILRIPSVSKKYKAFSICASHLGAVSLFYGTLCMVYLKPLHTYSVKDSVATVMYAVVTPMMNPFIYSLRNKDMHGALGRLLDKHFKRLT

OR1D2 [2] = tested on: OR1D2; remark: listed apart in the source
Method in brief: as §1
Target sequence in this assay (as listed by the source): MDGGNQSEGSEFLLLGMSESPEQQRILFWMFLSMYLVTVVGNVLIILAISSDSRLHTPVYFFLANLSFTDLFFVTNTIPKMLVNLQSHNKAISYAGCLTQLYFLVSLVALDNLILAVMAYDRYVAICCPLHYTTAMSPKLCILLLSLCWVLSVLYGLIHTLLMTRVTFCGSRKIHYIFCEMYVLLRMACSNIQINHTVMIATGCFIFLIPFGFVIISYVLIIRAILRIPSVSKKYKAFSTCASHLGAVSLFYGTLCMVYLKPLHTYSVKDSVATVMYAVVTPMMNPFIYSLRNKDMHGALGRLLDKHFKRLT

OR1D2 [3] = tested on: OR1D2; remark: listed apart in the source
Method in brief: as §1
Target sequence in this assay (as listed by the source): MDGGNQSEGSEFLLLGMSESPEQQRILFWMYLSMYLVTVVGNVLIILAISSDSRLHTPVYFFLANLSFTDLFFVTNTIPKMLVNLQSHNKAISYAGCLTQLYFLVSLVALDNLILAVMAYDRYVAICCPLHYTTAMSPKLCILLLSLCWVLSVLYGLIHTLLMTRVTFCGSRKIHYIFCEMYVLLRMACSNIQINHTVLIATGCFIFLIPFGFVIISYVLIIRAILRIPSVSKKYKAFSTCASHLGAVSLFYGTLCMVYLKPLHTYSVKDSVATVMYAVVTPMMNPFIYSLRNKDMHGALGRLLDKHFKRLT

Measured: odorant receptor agonist call

Chain of OR1E3 (Homo sapiens) (Q8WZA6 whole entry): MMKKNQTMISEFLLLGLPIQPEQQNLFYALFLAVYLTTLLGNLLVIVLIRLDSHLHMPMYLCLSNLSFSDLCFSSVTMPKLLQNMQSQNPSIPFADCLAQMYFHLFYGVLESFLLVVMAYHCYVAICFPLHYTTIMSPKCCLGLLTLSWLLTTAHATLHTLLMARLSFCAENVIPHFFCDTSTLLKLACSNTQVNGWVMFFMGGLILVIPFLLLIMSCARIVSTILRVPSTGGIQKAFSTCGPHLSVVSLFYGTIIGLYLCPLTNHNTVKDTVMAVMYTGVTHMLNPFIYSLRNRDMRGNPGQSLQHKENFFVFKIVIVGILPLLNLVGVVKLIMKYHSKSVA

CC1CC(C)(c2ccccc2)CO1 (configuration not stated)
inactive: OR1G1 (Homo sapiens)

CCCCCCC(=O)CC
active: OR1G1 (Homo sapiens)

CCC(=O)O
inactive: OR1G1 (Homo sapiens)

CCC1OC(C)=C(O)C1=O (configuration not stated)
not listed: OR1D4 (Homo sapiens) | OR1L1 (Homo sapiens) | OR1E3 (Homo sapiens) | OR1D2 [1] | OR1D2 [2] | OR1D2 [3]
inactive: all other assays above

CCC(S)C(C)CO (configuration not stated)
not listed: OR1E2 | OR1F1 | OR1L1 | OR1E3 (Homo sapiens) | OR1D2 [1] | OR1D2 [2] | OR1D2 [3]
inactive: all other assays above

CC1CCCCCCCCCCCCC(=O)C1 (configuration not stated)
inactive: OR1D4 (Homo sapiens) | OR1D5 (Homo sapiens) | OR1E2 (Homo sapiens) | OR1E3 (Homo sapiens) | OR1F1 (Homo sapiens) | OR1F12P (Homo sapiens) | OR1G1 (Homo sapiens) | OR1I1 (Homo sapiens) | OR1J1 (Homo sapiens) | OR1K1 (Homo sapiens) | OR1L1 (Homo sapiens)

CCCCC1CCC(=O)O1 (configuration not stated)
inactive: OR1G1 (Homo sapiens)

CCCCCCCCCCCCO
active: OR1G1 (Homo sapiens)

CC(C=O)Cc1ccc(C(C)(C)C)cc1 (configuration not stated)
inactive: OR1D2 [1] | OR1D2 [2] | OR1D2 [3]

CCCCCC(O)CC (configuration not stated)
active: OR1G1 (Homo sapiens)
